Test results taken from ChEMBL document CHEMBL3779826, “Converting maslinic acid into an effective inhibitor of acylcholinesterases” (Eur J Med Chem, 2015).

What was measured:
Acetylcholinesterase = Acetylcholinesterase (Electrophorus electricus, UniProt O42275); experiment: Inhibition of Electrophorus electricus AChE using acetylthiocholine iodide as substrate preincubated for 20mins before the addition of substrate by Ellman's method
Cholinesterase = Cholinesterase (Equus caballus, UniProt P81908); experiment: Inhibition of equine serum BChE using butyrylthiocholine iodide as substrate preincubated for 20mins before the addition of substrate by Ellman's method
[1] = biological target: Acetylcholinesterase (Electrophorus electricus) (UniProt O42275); experiment: Mixed type inhibition of Electrophorus electricus AChE by Lineweaver-Burk plot analysis
Summary of the method: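 Ellman kinetics at 30 °C in pH 8.0 Tris-HCl with DTNB. Enzyme plus inhibitor (3 concentrations and a water blank) was preincubated for 20 min, then ATChI was added at 0.9375, 0.625, 0.325 or 0.1875 mM. A415 was read every minute for 30 min, in triplicate. Mode, Ki and Ki' came from Lineweaver-Burk, Dixon and Cornish-Bowden plots.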

Cholinesterase, sequence (P81908 whole entry): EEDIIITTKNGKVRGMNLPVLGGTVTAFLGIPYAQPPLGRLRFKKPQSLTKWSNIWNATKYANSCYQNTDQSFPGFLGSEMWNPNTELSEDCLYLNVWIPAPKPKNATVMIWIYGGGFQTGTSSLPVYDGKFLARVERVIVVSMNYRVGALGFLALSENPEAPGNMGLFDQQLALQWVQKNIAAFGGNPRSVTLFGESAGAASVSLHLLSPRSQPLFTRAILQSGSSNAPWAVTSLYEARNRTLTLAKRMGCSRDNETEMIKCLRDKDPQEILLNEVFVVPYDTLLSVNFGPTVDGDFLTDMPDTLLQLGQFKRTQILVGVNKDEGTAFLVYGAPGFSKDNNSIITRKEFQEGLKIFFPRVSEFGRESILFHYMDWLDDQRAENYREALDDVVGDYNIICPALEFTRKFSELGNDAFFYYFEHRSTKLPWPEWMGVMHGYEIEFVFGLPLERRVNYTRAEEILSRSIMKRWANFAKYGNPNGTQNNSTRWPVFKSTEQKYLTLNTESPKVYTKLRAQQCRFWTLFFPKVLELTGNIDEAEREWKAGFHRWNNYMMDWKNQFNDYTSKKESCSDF
Acetylcholinesterase (Electrophorus electricus), sequence (O42275 24-633 limits assumed): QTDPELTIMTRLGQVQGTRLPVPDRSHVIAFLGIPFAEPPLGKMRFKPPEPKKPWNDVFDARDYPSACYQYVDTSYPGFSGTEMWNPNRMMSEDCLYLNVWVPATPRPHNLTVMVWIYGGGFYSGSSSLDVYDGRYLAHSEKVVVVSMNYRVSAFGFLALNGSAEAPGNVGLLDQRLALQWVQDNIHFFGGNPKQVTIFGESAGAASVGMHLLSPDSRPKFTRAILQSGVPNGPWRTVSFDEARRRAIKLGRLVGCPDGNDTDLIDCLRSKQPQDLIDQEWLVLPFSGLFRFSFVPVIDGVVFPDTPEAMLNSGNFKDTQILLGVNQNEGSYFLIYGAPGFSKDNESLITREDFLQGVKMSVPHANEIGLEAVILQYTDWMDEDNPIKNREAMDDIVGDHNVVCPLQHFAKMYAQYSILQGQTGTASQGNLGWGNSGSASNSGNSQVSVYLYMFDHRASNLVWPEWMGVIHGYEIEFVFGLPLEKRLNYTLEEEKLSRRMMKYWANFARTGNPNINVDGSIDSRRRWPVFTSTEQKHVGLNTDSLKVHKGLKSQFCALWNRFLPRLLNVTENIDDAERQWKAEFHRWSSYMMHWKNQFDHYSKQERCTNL
Acetylcholinesterase, sequence (O42275 whole entry): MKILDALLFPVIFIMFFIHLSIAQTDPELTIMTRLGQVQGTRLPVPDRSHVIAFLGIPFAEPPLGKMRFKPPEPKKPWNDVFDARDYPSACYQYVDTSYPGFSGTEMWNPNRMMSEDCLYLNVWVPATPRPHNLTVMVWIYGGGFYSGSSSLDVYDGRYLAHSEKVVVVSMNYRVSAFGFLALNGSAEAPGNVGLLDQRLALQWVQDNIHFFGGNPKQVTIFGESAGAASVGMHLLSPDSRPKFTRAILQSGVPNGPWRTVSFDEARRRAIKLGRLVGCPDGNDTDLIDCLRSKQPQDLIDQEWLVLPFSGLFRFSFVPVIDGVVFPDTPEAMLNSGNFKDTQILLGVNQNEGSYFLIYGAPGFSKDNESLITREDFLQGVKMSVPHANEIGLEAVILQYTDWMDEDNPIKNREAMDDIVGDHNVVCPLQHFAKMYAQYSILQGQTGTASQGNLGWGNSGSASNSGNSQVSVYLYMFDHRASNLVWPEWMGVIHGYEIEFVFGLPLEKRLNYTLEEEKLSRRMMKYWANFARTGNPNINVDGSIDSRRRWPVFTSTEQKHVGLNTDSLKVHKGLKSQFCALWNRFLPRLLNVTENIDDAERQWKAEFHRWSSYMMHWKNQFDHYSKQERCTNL

| SMILES | IC50 (Acetylcholinesterase) [µM] | Ki (Acetylcholinesterase; read-out: Ki) [µM] | Ki (Cholinesterase; read-out: Ki) [µM] | also measured |
| --- | --- | --- | --- | --- |
| CC1(C)CC[C@@]2(C(=O)OCc3ccc([N+](=O)[O-])cc3)CC[C@@]3(C)C(=CC[C@H]4[C@]5(C)C[C@H](O)[C@@H](O)C(C)(C)[C@H]5CC[C@@]43C)[C@H]2C1 (single isomer, unassigned) | 7.41 | 6.14 | > 4 | Kiuc [1]: 7.22 µM |
| CC1(C)CC[C@]2(C(=O)NCc3ccccc3)CC[C@]3(C)C(=CC[C@@H]4[C@@]5(C)C[C@@H](OC(=O)CCl)[C@H](OC(=O)CCl)C(C)(C)[C@@H]5CC[C@]43C)[C@@H]2C1 | 20 | 25.1 |  |  |
| CC1(C)CC[C@]2(C(=O)OCc3ccc(Cl)cc3)CC[C@]3(C)C(=CC[C@@H]4[C@@]5(C)C[C@@H](O)[C@H](O)C(C)(C)[C@@H]5CC[C@]43C)[C@@H]2C1 |  | > 30 | > 30 |  |
| CC(=O)O[C@H]1C[C@]2(C)[C@H]3CC=C4[C@@H]5CC(C)(C)CC[C@]5(C(=O)O)CC[C@@]4(C)[C@]3(C)CC[C@H]2C(C)(C)[C@H]1OC(C)=O |  | > 20 | > 20 |  |
| COC(=O)[C@]12CCC(C)(C)C[C@H]1C1=CC[C@@H]3[C@@]4(C)C[C@@H](OS(N)(=O)=O)[C@H](O)C(C)(C)[C@@H]4CC[C@@]3(C)[C@]1(C)CC2 |  | > 40 | > 40 |  |
| CC(=O)O[C@@H]1C[C@]2(C)[C@H]3CC=C4[C@@H]5CC(C)(C)CC[C@]5(C(N)=O)CC[C@@]4(C)[C@]3(C)CC[C@H]2C(C)(C)[C@H]1OC(C)=O |  | > 20 | > 20 |  |
| CC1(C)CC[C@]2(C(=O)OCC3CCCCC3)CC[C@]3(C)C(=CC[C@@H]4[C@@]5(C)C[C@@H](O)[C@H](O)C(C)(C)[C@@H]5CC[C@]43C)[C@@H]2C1 | 3.87 | 10 | > 14 | Kiuc [1]: 2.67 µM |
| C=CCNC(=O)[C@]12CCC(C)(C)C[C@H]1C1=CC[C@@H]3[C@@]4(C)C[C@@H](OC(C)=O)[C@H](OC(C)=O)C(C)(C)[C@@H]4CC[C@@]3(C)[C@]1(C)CC2 |  | > 20 | > 20 |  |
| C#CCOC(=O)[C@]12CCC(C)(C)C[C@H]1C1=CC[C@@H]3[C@@]4(C)C[C@@H](O)[C@H](O)C(C)(C)[C@@H]4CC[C@@]3(C)[C@]1(C)CC2 |  | > 10 | > 10 |  |
| COC(=O)[C@]12CCC(C)(C)C[C@H]1C1=CC[C@@H]3[C@@]4(C)C[C@@H](O)[C@H](O)C(C)(C)[C@@H]4CC[C@@]3(C)[C@]1(C)CC2 [MASLINIC ACID METHYL ESTER] |  | > 50 | > 50 |  |
| CC1(C)CC[C@]2(C(=O)OCCC#CCl)CC[C@]3(C)C(=CC[C@@H]4[C@@]5(C)C[C@@H](O)[C@H](O)C(C)(C)[C@@H]5CC[C@]43C)[C@@H]2C1 | 6.57 | 5.71 | > 6 | Kiuc [1]: 14.8 µM |
| C=CCCOC(=O)[C@]12CCC(C)(C)C[C@H]1C1=CC[C@@H]3[C@@]4(C)C[C@@H](O)[C@H](O)C(C)(C)[C@@H]4CC[C@@]3(C)[C@]1(C)CC2 | 6.25 | 3.31 | > 10 | Kiuc [1]: 11.5 µM |
| CC1(C)CC[C@]2(C(=O)O)CC[C@]3(C)C(=CC[C@@H]4[C@@]5(C)C[C@@H](OC(=O)CCl)[C@H](OC(=O)CCl)C(C)(C)[C@@H]5CC[C@]43C)[C@@H]2C1 | 15.1 | 13.1 |  | Kiuc [1]: 19.8 µM |
| CC1(C)CC[C@]2(C(=O)OCCCO)CC[C@]3(C)C(=CC[C@@H]4[C@@]5(C)C[C@@H](O)[C@H](O)C(C)(C)[C@@H]5CC[C@]43C)[C@@H]2C1 | 13.8 | 20.1 | > 10 | Kiuc [1]: 13.7 µM |
| CCCNC(=O)[C@]12CCC(C)(C)C[C@H]1C1=CC[C@@H]3[C@@]4(C)C[C@@H](OC(C)=O)[C@H](OC(C)=O)C(C)(C)[C@@H]4CC[C@@]3(C)[C@]1(C)CC2 |  | > 6 | > 6 |  |
| CC(=O)O[C@@H]1C[C@]2(C)[C@H]3CC=C4[C@@H]5CC(C)(C)CC[C@]5(C(=O)O)CC[C@@]4(C)[C@]3(C)CC[C@H]2C(C)(C)[C@H]1OC(C)=O |  | > 10 | > 10 |  |
| CC1(C)CC[C@]2(C(=O)OCCCCl)CC[C@]3(C)C(=CC[C@@H]4[C@@]5(C)C[C@@H](O)[C@H](O)C(C)(C)[C@@H]5CC[C@]43C)[C@@H]2C1 | 4.07 | 8.76 | > 6 | Kiuc [1]: 3.45 µM |
| CCNC(=O)[C@]12CCC(C)(C)C[C@H]1C1=CC[C@@H]3[C@@]4(C)C[C@@H](O)[C@H](O)C(C)(C)[C@@H]4CC[C@@]3(C)[C@]1(C)CC2 |  | > 20 | > 20 |  |

| SMILES | IC50 (Acetylcholinesterase) [µM] | Ki (Acetylcholinesterase; read-out: Ki) [µM] | Ki (Cholinesterase; read-out: Ki) [µM] | also measured |
| --- | --- | --- | --- | --- |
| CCNC(=O)[C@]12CCC(C)(C)C[C@H]1C1=CC[C@@H]3[C@@]4(C)C[C@@H](OC(C)=O)[C@H](OC(C)=O)C(C)(C)[C@@H]4CC[C@@]3(C)[C@]1(C)CC2 |  | > 14 | > 14 |  |
| C=CCNC(=O)[C@]12CCC(C)(C)C[C@H]1C1=CC[C@@H]3[C@@]4(C)C[C@@H](O)[C@H](O)C(C)(C)[C@@H]4CC[C@@]3(C)[C@]1(C)CC2 |  | > 20 | > 20 |  |
| CC1(C)CC[C@]2(C(N)=O)CC[C@]3(C)C(=CC[C@@H]4[C@@]5(C)C[C@@H](O)[C@H](O)C(C)(C)[C@@H]5CC[C@]43C)[C@@H]2C1 |  | > 20 | 18.1 | IC50 (Cholinesterase): 34.1 µM |
| CC(=O)O[C@@H]1C[C@]2(C)[C@H]3CC=C4[C@@H]5CC(C)(C)CC[C@]5(C(=O)NCc5ccccc5)CC[C@@]4(C)[C@]3(C)CC[C@H]2C(C)(C)[C@H]1OC(C)=O | 29.4 | 16.2 |  | Kiuc [1]: 39.4 µM |
| C#CCNC(=O)[C@]12CCC(C)(C)C[C@H]1C1=CC[C@@H]3[C@@]4(C)C[C@@H](O)[C@H](O)C(C)(C)[C@@H]4CC[C@@]3(C)[C@]1(C)CC2 |  | > 20 | > 20 |  |
| C=CCOC(=O)[C@]12CCC(C)(C)C[C@H]1C1=CC[C@@H]3[C@@]4(C)C[C@@H](O)[C@H](O)C(C)(C)[C@@H]4CC[C@@]3(C)[C@]1(C)CC2 |  | > 30 | > 30 |  |
| CC(=O)O[C@H]1C[C@]2(C)[C@H]3CC=C4[C@@H]5CC(C)(C)CC[C@]5(C(=O)NCc5ccccc5)CC[C@@]4(C)[C@]3(C)CC[C@H]2C(C)(C)[C@H]1OC(C)=O |  | > 10 |  |  |
| CC1(C)CC[C@]2(C(=O)OCc3cccc(Cl)c3)CC[C@]3(C)C(=CC[C@@H]4[C@@]5(C)C[C@@H](O)[C@H](O)C(C)(C)[C@@H]5CC[C@]43C)[C@@H]2C1 |  | > 10 | > 10 |  |
| CC1(C)CC[C@]2(C(=O)OCCCCBr)CC[C@]3(C)C(=CC[C@@H]4[C@@]5(C)C[C@@H](O)[C@H](O)C(C)(C)[C@@H]5CC[C@]43C)[C@@H]2C1 |  | > 10 | > 10 |  |
| CC1(C)CC[C@]2(C(=O)NCc3ccccc3)CC[C@]3(C)C(=CC[C@@H]4[C@@]5(C)C[C@@H](O)[C@H](O)C(C)(C)[C@@H]5CC[C@]43C)[C@@H]2C1 |  | > 10 |  |  |
| CCCCCCCCCCCCCCCCCCOC(=O)[C@]12CCC(C)(C)C[C@H]1C1=CC[C@@H]3[C@@]4(C)C[C@@H](O)[C@H](O)C(C)(C)[C@@H]4CC[C@@]3(C)[C@]1(C)CC2 |  |  |  | Ki (Acetylcholinesterase): ND(Insoluble); Ki (Cholinesterase): ND(Insoluble) |
| CC1(C)CC[C@]2(C(=O)OCc3ccccc3)CC[C@]3(C)C(=CC[C@@H]4[C@@]5(C)C[C@@H](O)[C@H](O)C(C)(C)[C@@H]5CC[C@]43C)[C@@H]2C1 [BENZYL MASLINATE] |  | > 14 | > 14 |  |
| CC1(C)CC[C@]2(C(=O)NCc3ccccc3)CC[C@]3(C)C(=CC[C@@H]4[C@@]5(C)C[C@H](OC(=O)CCl)[C@H](OC(=O)CCl)C(C)(C)[C@@H]5CC[C@]43C)[C@@H]2C1 | 15.3 | 6.25 |  |  |
| CCCCCCCCCCCCOC(=O)[C@]12CCC(C)(C)C[C@H]1C1=CC[C@@H]3[C@@]4(C)C[C@@H](O)[C@H](O)C(C)(C)[C@@H]4CC[C@@]3(C)[C@]1(C)CC2 |  |  |  | Ki (Acetylcholinesterase): ND(Insoluble); Ki (Cholinesterase): ND(Insoluble) |
| C#CCNC(=O)[C@]12CCC(C)(C)C[C@H]1C1=CC[C@@H]3[C@@]4(C)C[C@@H](OC(C)=O)[C@H](OC(C)=O)C(C)(C)[C@@H]4CC[C@@]3(C)[C@]1(C)CC2 | 15.1 | 8.14 | > 14 |  |
| CC1(C)CC[C@]2(C(=O)OCc3ccc(Br)cc3)CC[C@]3(C)C(=CC[C@@H]4[C@@]5(C)C[C@@H](O)[C@H](O)C(C)(C)[C@@H]5CC[C@]43C)[C@@H]2C1 |  | > 20 | > 20 |  |
| CC1(C)CC[C@]2(C(=O)OCCO)CC[C@]3(C)C(=CC[C@@H]4[C@@]5(C)C[C@@H](O)[C@H](O)C(C)(C)[C@@H]5CC[C@]43C)[C@@H]2C1 |  | > 100 | > 100 |  |
| CC1(C)CC[C@]2(C(=O)O)CC[C@]3(C)C(=CC[C@@H]4[C@@]5(C)C[C@H](OC(=O)CCl)[C@H](OC(=O)CCl)C(C)(C)[C@@H]5CC[C@]43C)[C@@H]2C1 | 6.6 | 6.85 |  | Kiuc [1]: 9.36 µM |
